The results in this text go back to ChEMBL document CHEMBL4354879, “Bioisosteric Discovery of NPA101.3, a Second-Generation RET/VEGFR2 Inhibitor Optimized for Single-Agent Polypharmacology” (J Med Chem, 2020).

Data set [1] addresses T1, Proto-oncogene tyrosine-protein kinase receptor Ret (Homo sapiens, UniProt P07949). Description: Inhibition of recombinant human GST-tagged RET cytoplasmic domain (658 to 1114 residues) expressed in baculovirus expression system using 5'FAM-EPLYWSFPA as substrate preincubated for 60 mins followed by substrate addition by microfluidic assay.
In data set [2] the target is T1, Proto-oncogene tyrosine-protein kinase receptor Ret. The experiment in a line: Binding affinity to recombinant phosphorylated RET kinase domain (705 to 1013 residues) (unknown origin) expressed in baculovirus infected Sf9 insect cells assessed as change in melting temperature at 40 uM measured over 240 mins by sypro orange dye based thermal shift assay.
Data set [3] concerns the target T2, SHC-transforming protein 1 (Homo sapiens) (UniProt P29353).
T2 sequence (whole entry): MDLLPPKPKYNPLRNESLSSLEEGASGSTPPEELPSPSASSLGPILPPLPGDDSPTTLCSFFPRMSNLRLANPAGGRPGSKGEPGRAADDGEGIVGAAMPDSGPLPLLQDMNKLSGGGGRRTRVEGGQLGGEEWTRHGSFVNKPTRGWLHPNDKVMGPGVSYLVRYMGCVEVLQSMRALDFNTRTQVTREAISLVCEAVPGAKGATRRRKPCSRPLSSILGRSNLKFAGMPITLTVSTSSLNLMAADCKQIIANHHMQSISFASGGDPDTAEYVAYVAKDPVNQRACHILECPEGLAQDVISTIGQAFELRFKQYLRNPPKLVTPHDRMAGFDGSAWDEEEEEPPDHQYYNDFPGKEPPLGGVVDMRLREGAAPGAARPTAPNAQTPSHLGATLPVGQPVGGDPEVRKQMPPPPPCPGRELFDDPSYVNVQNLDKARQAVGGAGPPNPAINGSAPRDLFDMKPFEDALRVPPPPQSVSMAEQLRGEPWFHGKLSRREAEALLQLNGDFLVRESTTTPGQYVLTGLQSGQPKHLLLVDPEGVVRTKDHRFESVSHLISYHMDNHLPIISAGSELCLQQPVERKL
Description: Effect on SHC phosphorylation in RET deficient human Nthy-ori 3-1 cells at 1 to 100 nM measured after 2 hrs by western blot analysis.

In data set [4] the test system is Proto-oncogene tyrosine-protein kinase receptor Ret (Homo sapiens), P07949 [C634R]. Description: Inhibition of RET isoform 9 C634R mutant (unknown origin) expressed in rat Rat1 assessed as reduction in RET phosphorylation at Y905 residue at 0.3 nM measured after 2 hrs by Western blot analysis. It counts as cell-based. The method, boiled down:
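RAT1 fibroblasts expressing RET-9 C634R, serum-starved, treated 2 h with 0.1–10.0 nM; 50 μg lysate blotted for RET pY905 and pY1062, normalized to total RET; ECL detection.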
A general note: A western blot detects proteins with antibodies after separation by electrophoresis.

The test system of data set [5] is Proto-oncogene tyrosine-protein kinase receptor Ret (Homo sapiens), P07949 [M918T]. The experiment in a line: Inhibition of RET isoform 9 M918T mutant (unknown origin) expressed in rat Rat1 assessed as reduction in RET phosphorylation at Y905 residue at 1 to 100 nM measured after 2 hrs by Western blot analysis. It counts as cell-based. The method, boiled down:
(§1)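 Serum-starved RAT1 (RET point mutants) or NIH3T3 (RET rearrangements) cells expressing short RET-9 isoform, treated 2 h; 50 μg total lysate immunoblotted with anti-phospho-Y1062 and anti-phospho-Y905 RET antibodies, normalized to total RET; ECL detection. Compound from 50 mM DMSO stock diluted in growth medium.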

For data set [6] the test system is unchanged. The experiment in a line: Inhibition of RET isoform 9 M918T mutant (unknown origin) expressed in rat Rat1 assessed as reduction in RET phosphorylation at Y1062 residue at 1 to 100 nM measured after 2 hrs by Western blot analysis. It counts as cell-based. The method, boiled down:
as §1

The test system of data set [7] is Proto-oncogene tyrosine-protein kinase receptor Ret (Homo sapiens), P07949 [A883F]. The experiment in a line: Inhibition of RET isoform 9 A883F mutant (unknown origin) expressed in rat Rat1 assessed as reduction in RET phosphorylation at Y1062 residue at 1 to 100 nM measured after 2 hrs by Western blot analysis. It counts as cell-based. The method, boiled down:
as §1

Data set [8] has as its target Centrosomal protein 43/RET (Homo sapiens) (UniProt P07949+O95684). Description: Inhibition of FGFR1OP/RET isoform 9 (unknown origin) expressed in mouse NIH/3T3 cells assessed as reduction in RET phosphorylation at Y905 residue at 1 to 100 nM measured after 2 hrs by Western blot analysis. Type of data set: cell-based. The method, boiled down:
as §1

The next data set is filed under the species Homo sapiens. The experiment in a line: Inhibition of CCDC6/RET isoform 9 (unknown origin) expressed in mouse NIH/3T3 cells assessed as reduction in RET phosphorylation at Y1062 residue at 1 to 100 nM measured after 2 hrs by Western blot analysis. Type of data set: cell-based. The method, boiled down:
as §1

Data set [9] deals with Proto-oncogene tyrosine-protein kinase receptor Ret (Homo sapiens), P07949 [M918T]. Description: Inhibition of Ret isoform 9 M918T mutant in human MZ-CRC-1 cells assessed as reduction in phosphorylation at Y1062 residue at 0.3 to 30 nM measured after 2 hrs by Western blot analysis. It counts as cell-based.
Sequence of Proto-oncogene tyrosine-protein kinase receptor Ret (Homo sapiens), P07949 [M918T] (P07949 whole entry M918T, canonical isoform): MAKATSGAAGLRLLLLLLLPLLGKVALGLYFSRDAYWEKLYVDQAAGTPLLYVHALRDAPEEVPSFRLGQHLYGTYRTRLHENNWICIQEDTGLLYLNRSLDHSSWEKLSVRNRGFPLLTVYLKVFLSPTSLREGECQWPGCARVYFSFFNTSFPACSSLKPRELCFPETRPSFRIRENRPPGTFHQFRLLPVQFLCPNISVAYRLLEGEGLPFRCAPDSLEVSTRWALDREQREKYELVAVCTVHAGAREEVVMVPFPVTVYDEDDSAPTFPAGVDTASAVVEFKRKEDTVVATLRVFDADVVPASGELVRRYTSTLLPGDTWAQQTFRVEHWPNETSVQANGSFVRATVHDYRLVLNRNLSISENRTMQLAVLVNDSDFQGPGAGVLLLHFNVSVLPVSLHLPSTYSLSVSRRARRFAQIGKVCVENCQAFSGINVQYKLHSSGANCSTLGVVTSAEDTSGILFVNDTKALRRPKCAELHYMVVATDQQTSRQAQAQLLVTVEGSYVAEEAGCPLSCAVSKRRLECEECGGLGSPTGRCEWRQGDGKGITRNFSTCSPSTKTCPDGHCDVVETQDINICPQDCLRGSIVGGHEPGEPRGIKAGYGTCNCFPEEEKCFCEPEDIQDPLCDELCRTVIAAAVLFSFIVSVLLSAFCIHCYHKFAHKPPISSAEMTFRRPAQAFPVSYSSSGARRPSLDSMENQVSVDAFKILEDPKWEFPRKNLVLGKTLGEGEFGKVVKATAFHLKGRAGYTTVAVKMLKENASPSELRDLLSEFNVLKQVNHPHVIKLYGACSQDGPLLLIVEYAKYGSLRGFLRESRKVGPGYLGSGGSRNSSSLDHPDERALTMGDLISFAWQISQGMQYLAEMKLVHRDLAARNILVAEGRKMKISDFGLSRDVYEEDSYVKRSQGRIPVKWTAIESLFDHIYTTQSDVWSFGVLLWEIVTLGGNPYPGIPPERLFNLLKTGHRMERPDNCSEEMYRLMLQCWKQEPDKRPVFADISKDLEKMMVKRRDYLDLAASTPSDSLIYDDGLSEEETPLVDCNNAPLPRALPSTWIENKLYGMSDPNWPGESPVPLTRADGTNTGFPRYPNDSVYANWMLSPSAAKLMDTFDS
In data set [10] the target is T2, SHC-transforming protein 1 (Homo sapiens). The experiment in a line: Effect on SHC phosphorylation in RET deficient human BCPAP cells at 1 to 100 nM measured after 2 hrs by western blot analysis. It counts as cell-based.
Data set [11] has the same target. The experiment in a line: Effect on SHC phosphorylation in RET deficient human A549 cells at 1 to 100 nM measured after 2 hrs by western blot analysis. It counts as cell-based.
The test system of a further data set is A549. Description: Effect on MAPK phosphorylation in RET deficient human A549 cells at 1 to 100 nM measured after 2 hrs by western blot analysis. It counts as cell-based.
For another data set, the system named is BaF3. The experiment in a line: Inhibition of NCOA4/RET […] (unknown origin) expressed in mouse BAF3 cells assessed as reduction in RET phosphorylation at Y1062 residue at 0.3 to 30 nM measured after 2 hrs by Western blot analysis. It counts as cell-based. As to conditions: Homo sapiens. The method, boiled down: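 Ba/F3 cells stably expressing long-isoform RET-51 mutants (electroporation), cultured in RPMI/10% FCS without IL-3; RET phosphorylation read by Western blot with anti-phospho-Y905 and anti-phospho-Y1062 antibodies, ECL detection.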

The target in data set [12] is T2, SHC-transforming protein 1 (Homo sapiens). Description: Effect on SHC phosphorylation in RET deficient human 8505C cells at 1 to 100 nM measured after 2 hrs by western blot analysis. Type of data set: cell-based.
In a further data set the test system is PC-9. Description: Cytotoxicity against RET deficient human PC9 cells supplemented with fresh medium containing compound for every 2 to 3 days measured during compound dosing. Type of data set: functional, cell-based. The method, boiled down:
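Human RET-negative lines were seeded in six-well plates at 10000 cells/well, in 5% FCS (Nthy-ori-3-1) or 10% FCS (BCPAP, 8505-C, CALU-1, A549, PC-9). Drug or vehicle was added the day after plating, with medium changed every 2–3 days. Cells were counted every 2–3 days. IC50 was fitted from the last day of the growth curves.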

The nature of data set [13]: Drug metabolism in BALB/c nu/nu mouse assessed as formation of demethylated metabolite at 10 mg/kg, po measured after 1 to 4 hrs by LC-MS analysis. It counts as ADME, organism-based. The note with it: in vivo.
Data set [14] in a line: Toxicity in BALB/c nu/nu mouse assessed as change in glucose level at 10 mg/kg, po administered daily for 7 days. Type of data set: organism-based. The note with it: in vivo, 168 h.
The nature of data set [15]: Toxicity in BALB/c nu/nu mouse assessed as change in blood urea nitrogen level at 10 mg/kg, po administered daily for 7 days. The note with it: in vivo, 168 h. Type of data set: organism-based. The method, boiled down:
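Mice dosed orally with 10 mg/kg/day for 7 days; standard blood markers of organ damage measured.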

Active and inactive are the calls of the source. The rule behind the calls is not given here.

T1 sequence (P07949 whole entry, the tested form may be a part): as the sequence (P07949 whole entry M918T, canonical isoform) above, with T918M counted along it
Sequence of Proto-oncogene tyrosine-protein kinase receptor Ret (Homo sapiens), P07949 [C634R] (P07949 whole entry C634R, canonical isoform): as the sequence (P07949 whole entry M918T, canonical isoform) above, with C634R, T918M counted along it
Sequence of Proto-oncogene tyrosine-protein kinase receptor Ret (Homo sapiens), P07949 [A883F] (P07949 whole entry A883F, canonical isoform): as the sequence (P07949 whole entry M918T, canonical isoform) above, with A883F, T918M counted along it
Sequence of Centrosomal protein 43/RET (Homo sapiens) (O95684 whole entry, looked up, canonical isoform): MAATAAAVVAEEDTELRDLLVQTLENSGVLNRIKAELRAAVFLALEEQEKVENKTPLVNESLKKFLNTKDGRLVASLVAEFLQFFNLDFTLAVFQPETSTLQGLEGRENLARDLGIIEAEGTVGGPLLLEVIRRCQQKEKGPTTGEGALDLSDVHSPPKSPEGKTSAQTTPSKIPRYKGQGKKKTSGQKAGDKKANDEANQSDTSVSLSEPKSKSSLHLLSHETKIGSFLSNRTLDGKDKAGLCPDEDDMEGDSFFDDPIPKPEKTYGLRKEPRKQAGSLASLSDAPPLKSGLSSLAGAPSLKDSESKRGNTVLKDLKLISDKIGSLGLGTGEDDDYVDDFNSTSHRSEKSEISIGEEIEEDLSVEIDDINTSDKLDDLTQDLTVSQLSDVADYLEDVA
Sequence of Centrosomal protein 43/RET (Homo sapiens) (P07949 whole entry, looked up, canonical isoform): as the sequence (P07949 whole entry M918T, canonical isoform) above, with T918M counted along it

A word on the IC50: it is the concentration that inhibits the measured activity by half. Broadly, the ΔTm is the change in melting temperature against a reference sample. On to `CC(C)(C)c1cc(NC(=O)Cc2ccc(-n3cnc4cc(-c5ccc(S(C)(=O)=O)cc5)ccc43)cc2)no1`, for which the IC50 is 1 nM in [1] and greater than 100 nM with PC-9. The ΔTm in [2] was found to be 16 °C. Moreover, the outcome (in data set [3]; in data set [10]; in [11]; in the data set with A549; in data set [12]) was inactive. In addition, the inhibition entry (in data set [4]; in data set [5]; in data set [6]; in data set [7]; in data set [8]; in the data set filed under Homo sapiens) was “Active” each time. Further, the inhibition result (in [9]; with BaF3) was “Active” each time. Besides, the Drug metabolism result in data set [13] is “Metabolite_Notdetected”. The Activity result in [14] and in data set [15] was “Non-Toxic” in each case.
